{
  "source": "paper PMC10568112",
  "about": "(Journal of Pharmaceutical Analysis, 2023)",
  "key": {"[1]": {"tested_on": "carboxylesterase of gut microbiota", "type": "in vitro ADME, Balb/c mice", "conditions": "for inhibition rate of tyrosol production: 120 min, SNZ 10 μg/mL, vs control group", "method_in_brief": "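Gut bacteria incubations were set up as for the microbial metabolism assay, with test compound at a final 10 μg/mL. The carboxylesterase inhibitor BNPP was added at 1, 5 or 10 mM; cultures without BNPP served as control. Incubation was at 37 °C for 0, 15, 30, 60, 90 and 120 min. Inhibition of tyrosol production at 120 min was expressed relative to control.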"}, "[2]": {"tested_on": "gut microbiota (intestinal bacteria incubation system)", "assay": "Metabolism of SNZ by intestinal bacteria in vitro", "type": "in vitro ADME, Balb/c mice", "conditions": "SNZ 10 μg/mL; for course of metabolite content in intestinal bacteria incubation: 0-2 h", "method_in_brief": "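Contents of male Balb/c intestine were mixed 1:30 (w/v) in anaerobic medium, kept under N2 and pre-incubated 30 min at 37 °C. Test compound was present at a final 10 μg/mL, and inactivated bacteria medium served as negative control. Shaking at 37 °C, 200 rpm was done in two separate runs: 0, 1, 2, 6, 12 and 24 h, then 0, 15, 30, 60, 90 and 120 min. Parent and metabolite contents were followed over time.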"}, "[3]": {"assay": "Pharmacokinetics after oral SNZ in tumor mice and PGF tumor mice", "type": "in vivo, Balb/c mice", "conditions": "oral SNZ 109.2 mg/kg"}, "[4]": {"assay": "Tissue distribution after oral SNZ in tumor bearing mice", "type": "in vivo, Balb/c mice", "conditions": "20 min after oral SNZ 109.2 mg/kg; for tissues in which the metabolite is distributed: tumor mice", "method_in_brief": "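Three tumour-bearing mice per group, conventional or PGF, were fasted overnight and dosed orally at 109.2 mg/kg. After 20 min they were anaesthetised with 20% urethane and PBS-perfused. Organs and tumour were homogenised in 3 volumes of PBS. 100 μL homogenate was mixed with 300 μL methanol containing glipizide (100 ng/mL), vortexed 1 min and centrifuged at 14,000 rpm for 10 min. Supernatant was analysed by HPLC-MS/MS.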"}, "[5]": {"assay": "Pharmacokinetics after oral SNZ in normal Balb/c mice and pseudo-germfree", "type": "in vivo", "conditions": "oral SNZ 109.2 mg/kg; for Cmax / half-life / Tmax: Balb/c, mouse, po, 109.2 mg/kg; for Cmax / half-life / Tmax / AUC(0−t) / AUC(0−∞): plasma, mean"}, "[6]": {"conditions": "tumor mice (column head Normal), plasma, mean"}, "[7]": {"conditions": "PK parameters in PGF could not be fitted"}},
  "note": "Where two headings read alike, the source gives them in different places.",
  "data": [
    {"smiles": "O=[N+]([O-])c1ccc(OP(=O)(O)Oc2ccc([N+](=O)[O-])cc2)cc1", "note": "[BNPP, bis-p-nitrophenyl phosphate]", "values": [
      {"measurement": "effect on metabolic rate of SNZ by gut microbiota", "setting": "[1]; BNPP 0, 1, 5 and 10 mM", "value": "inhibited in a dose-dependent manner"},
      {"measurement": "inhibition rate of tyrosol production", "setting": "[1]; BNPP 1 mM", "value": 81.5, "unit": "%"},
      {"measurement": "inhibition rate of tyrosol production", "setting": "[1]; BNPP 5 mM", "value": 93.1, "unit": "%"},
      {"measurement": "inhibition rate of tyrosol production", "setting": "[1]; BNPP 10 mM", "value": 100.0, "unit": "%"},
      {"measurement": "prolongation of SNZ metabolism compared with control group", "setting": "[1]; BNPP 10 mM, within 120 min", "value": "approximately 60 min"}
    ]},
    {"smiles": "OC[C@H]1O[C@@H](OCCc2ccc(O)cc2)[C@H](O)[C@@H](O)[C@@H]1O", "note": "[Salidroside, salidroside]", "values": [
      {"measurement": "course of metabolite content in intestinal bacteria incubation", "setting": "[2]", "value": "gradually decreased"},
      {"measurement": "highest peak concentration of metabolite in intestinal bacteria incubation", "setting": "[2]; peak at 15 min", "value": 3.29, "unit": "µg/mL"},
      {"measurement": "Cmax", "setting": "[3]; Balb/c, mouse, plasma, po, 109.2 mg/kg, cmax, PGF tumor mice, mean", "value": 75, "unit": "ng/mL"},
      {"measurement": "half-life", "setting": "[3]; Balb/c, mouse, plasma, po, 109.2 mg/kg, t1/2, PGF tumor mice, mean", "value": 20.4, "unit": "min"},
      {"measurement": "Tmax", "setting": "[3]; Balb/c, mouse, plasma, po, 109.2 mg/kg, tmax, PGF tumor mice, mean", "value": 18, "unit": "min"},
      {"measurement": "AUC(0−t)", "setting": "[3]; PGF tumor mice, plasma, mean", "value": 2207.64, "unit": "µg/L/min"},
      {"measurement": "AUC(0−∞)", "setting": "[3]; PGF tumor mice, plasma, mean", "value": 2452.12, "unit": "µg/L/min"},
      {"measurement": "AUC(0−t)", "setting": "[3]; [6]", "value": 22373.93, "unit": "µg/L/min"},
      {"measurement": "AUC(0−∞)", "setting": "[3]; [6]", "value": 23773.54, "unit": "µg/L/min"},
      {"measurement": "amount detected in tumor tissue of tumor mice compared with PGF tumor mice", "setting": "[4]", "value": "a large amount"},
      {"measurement": "tissues in which the metabolite is distributed", "setting": "[4]", "value": "liver, kidney, stomach, small intestine, etc."},
      {"measurement": "Cmax", "setting": "[5]; PGF mice", "value": 82.7, "unit": "ng/mL"},
      {"measurement": "Cmax", "setting": "[5]; normal Balb/c mice", "value": 257, "unit": "ng/mL"},
      {"measurement": "half-life", "setting": "[5]; t1/2, PGF mice", "value": 14.2, "unit": "min"},
      {"measurement": "half-life", "setting": "[5]; t1/2, normal Balb/c mice", "value": 90.8, "unit": "min"},
      {"measurement": "Tmax", "setting": "[5]; PGF mice", "value": 16, "unit": "min"},
      {"measurement": "Tmax", "setting": "[5]; normal Balb/c mice", "value": 44, "unit": "min"},
      {"measurement": "AUC(0−t)", "setting": "[5]; PGF mice", "value": 3079.01, "unit": "µg/L/min"},
      {"measurement": "AUC(0−∞)", "setting": "[5]; PGF mice", "value": 3205.99, "unit": "µg/L/min"},
      {"measurement": "AUC(0−t)", "setting": "[5]; normal Balb/c mice", "value": 33814.78, "unit": "µg/L/min"},
      {"measurement": "AUC(0−∞)", "setting": "[5]; normal Balb/c mice", "value": 36004.16, "unit": "µg/L/min"}
    ]},
    {"smiles": "OCCc1ccc(O)cc1", "note": "[Tyrosol, tyrosol]", "values": [
      {"measurement": "course of metabolite content in intestinal bacteria incubation", "setting": "[2]", "value": "increased gradually with incubation time"},
      {"measurement": "plasma exposure in tumor mice compared with PGF tumor mice", "setting": "[3]; [7]", "value": "significantly higher"},
      {"measurement": "AUC(0−t)", "setting": "[3]; [6]", "value": 8918.61, "unit": "µg/L/min"},
      {"measurement": "AUC(0−∞)", "setting": "[3]; [6]", "value": 9833.89, "unit": "µg/L/min"},
      {"measurement": "amount detected in tumor tissue of tumor mice compared with PGF tumor mice", "setting": "[4]", "value": "a large amount"},
      {"measurement": "tissues in which the metabolite is distributed", "setting": "[4]", "value": "liver, kidney, stomach, small intestine, heart, spleen, lung, colon, and other organs and tissues"},
      {"measurement": "Cmax", "setting": "[5]; normal Balb/c mice", "value": 126, "unit": "ng/mL"},
      {"measurement": "half-life", "setting": "[5]; t1/2, normal Balb/c mice", "value": 110, "unit": "min"},
      {"measurement": "Tmax", "setting": "[5]; normal Balb/c mice", "value": 36, "unit": "min"},
      {"measurement": "AUC(0−t)", "setting": "[5]; normal Balb/c mice", "value": 13158.45, "unit": "µg/L/min"},
      {"measurement": "AUC(0−∞)", "setting": "[5]; normal Balb/c mice", "value": 13944.89, "unit": "µg/L/min"},
      {"measurement": "plasma concentration in PGF mice compared with normal group", "setting": "[5]; [7]", "value": "lower than that in the normal group"}
    ]}
  ]
}
